Data published in ChEMBL document CHEMBL4513216, “Probing the Open Global Health Chemical Diversity Library for Multistage-Active Starting Points for Next-Generation Antimalarials” (ACS Infect Dis, 2020).

Experiment: Toxicity liver stage against HepG2, at 10uM
Format: cell-based
Parameters: test concentration 10 uM, cell line HepG2-A16-CD81EGFP
Conditions: human, HepG2-A16-CD81EGFP cells; read-out: INHIBITION
How it was run: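 Uninfected HepG2-A16-CD81EGFP cells, 3 × 10^3 per well, 1536-well, plated on prespotted compound at 10 μM final, parasite-free screening media added to match infected plates; puromycin 10 μM positive, DMSO 0.5% negative; run in parallel with 48 h PbLuc assay at 37 °C, 5% CO2; viability by CellTiter-Glo luminescence, normalized to controls.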

Row | Compound | cytotoxicity at 10 µM
1 | Cn1c(=O)c2c(n3ncnc13)NC(=O)CC2c1cccc(F)c1 (stereo not drawn) | 2.05%
2 | Cc1ccc(C(=O)N(C)CC(=O)NCC(F)(F)F)cn1 | -4.46%
3 | CC(C)NC(=O)N1CCN2C(=O)N(Cc3ccc(F)cc3)C[C@H]2C1 | 0.88%
4 | CO[C@@H]1CN(c2ccccc2)S(=O)(=O)[C@@]12CCN(Cc1cncs1)C2 | 5.63%
5 | CO[C@H]1CN(c2ccccc2)S(=O)(=O)[C@@]12CCN(Cc1ccccc1)C2 | -4.86%
6 | O=S(=O)(Nc1cnc(N2CCOCC2)nc1)c1ccc(Cl)cc1 | -5.82%
7 | O=C(NCC1CCCCC1)c1nnn(-c2ccc(Br)cc2)n1 | -0.895%
8 | COC1(CNS(=O)(=O)c2ccccc2Br)CCSC1 (stereo not drawn) | -8.26%
9 | Cn1cnnc1S(=O)(=O)C1CCN(C(=O)c2cccs2)CC1 | 6.03%
10 | CCn1ncc2c1C(COC)CN(Cc1ccc(OC)cc1)C2 (stereo not drawn) | 11.4%
11 | Cc1nc(CN2C[C@@H]3OCCN(c4ncc(F)cn4)[C@@H]3C2)cs1 | -8.52%
12 | CN(C)C(=O)N1Cc2nnn(C)c2C(COCC2CC2)C1 (stereo not drawn) | -10.7%
13 | CN1CCc2c1nc1c(c2N)CCC1 | 0.0371%
14 | Cc1nn(C)c2c(NCc3ccccn3)ncnc12 | -5.2%
15 | O=S(=O)(c1ccc(F)c(F)c1)n1cc(Cl)cn1 | 4.66%
16 | Cc1sc(NC(=O)CCC(=O)O)c(C(N)=O)c1-c1ccc(Cl)cc1Cl | 15.6%
17 | CNC(=O)c1sc2ccccc2c1CC1CCCCN1Cc1ncc[nH]1 (stereo not drawn) | 2.35%
18 | CN1CC(=O)N(c2cccnc2)Cc2c(NC3CC3)ncnc21 | 5.28%
19 | Cc1cc(C(=O)NCc2ccc(F)cc2)c2c(C3CCNC3)noc2n1 (stereo not drawn) | 7.08%
20 | O=C(c1ccc(Cl)cc1)N1CCC(N2CCOC2=O)CC1 | 7.72%
21 | N#CCCN1CCN(S(=O)(=O)c2ccc(Cl)s2)CC1 | 14.7%
22 | O=C(NCCN1CCOCC1)c1cnc(-c2ccccc2F)s1 | 0.277%

Row | Compound | cytotoxicity at 10 µM
23 | Cc1ccc(C(=O)NS(=O)(=O)Cc2ccc(F)cc2)cc1S(C)(=O)=O | -7.36%
24 | Cc1cc(C)c(S(N)(=O)=O)cc1C(=O)NCCN1CCCCC1 | -5.52%
25 | CN(C(=O)OC(C)(C)C)C1CCN(C(=O)c2cc(Cl)c[nH]2)C1 (stereo not drawn) | 2.5%
26 | Cc1ccc(C(=O)NCc2cc(F)ccc2N2CCCN(C)CC2)o1 | -9.7%
27 | CN(C)CCN(C)S(=O)(=O)Cc1ccc(Br)cc1 | 0.936%
28 | COc1cc(NC2CCCN(c3ncccc3C#N)C2)cc(OC)c1 (stereo not drawn) | -9.25%
29 | CC(C(=O)N1CCN(C(=O)c2ccc(F)cc2F)CC1)n1ccnc1 (stereo not drawn) | 1.63%
30 | Cc1ccc(C(=O)N2CCN(C(=O)C(C)n3ccnc3)CC2)cc1F (stereo not drawn) | 3.72%
31 | Cc1cc(C(=O)NC2=NCCS2)c(C)n1-c1ccccn1 | 6.25%
32 | c1cc(CN2CCc3cncnc3C2)c2c(c1)OCCO2 | -3.67%
33 | Cc1nn(CC(C)C)c(N(C)C)c1CNCCCNS(C)(=O)=O | 1.73%
34 | CC(NC(=O)c1cccs1)C(=O)NS(=O)(=O)c1ccc(C#N)cc1 (stereo not drawn) | 5.11%
35 | Cc1noc(CCCNS(=O)(=O)N2CCCC2c2ccco2)n1 (stereo not drawn) | -7.88%
36 | Cn1cccc1-c1nnc(C2(c3ccc4c(c3)OCO4)CCOCC2)o1 | 20.3%
37 | CCCN1CCC(N2CCN(c3cc(C)nc(COC)n3)CC2)CC1 | -0.332%
38 | CSCCN1C(=O)CC(C)(c2ccc(Br)cc2)C1=O (stereo not drawn) | -8.98%
39 | CC(=O)c1ccc(Cl)c(Cl)c1OCC(=O)NCC(F)(F)F | -1.2%
40 | c1cnc(N2CCO[C@H]3CN(CC4CCCC4)C[C@H]32)cn1 | -101%
41 | O=C1N(c2ccsc2)CCC12CCCN(c1ccccn1)C2 (stereo not drawn) | -103%
42 | CC(=O)N1CCC2(CCN(CC3CCOC3)C2)CC1 (stereo not drawn) | -95%
43 | O=C(c1cccnc1)N1C[C@@H]2CN(CCN3CCCC3)C(=O)[C@@H]2C1 | -113%
44 | O=C(Cc1ccco1)N1C[C@H]2CCC[C@@]2(COc2cccnc2)C1 | -109%

Row | Compound | cytotoxicity at 10 µM
45 | O=C(C1=CCCC1)N1C[C@@H]2COC[C@]2(COCc2ccncc2)C1 | -96.4%
46 | CN(C)C(=O)NC1COC2(CCN(C(=O)Nc3ccccc3)CC2)C1 (stereo not drawn) | 0.179%
47 | O=C1CCC2(CCNCC2)CN1Cc1nnc2ccccn12 | -0.949%
48 | CS(=O)(=O)NC1CCN(CCOCc2ccccc2)CC1 | 2.84%
49 | Cc1cc(CNC(=O)c2cc(COc3cncc(Cl)c3)on2)n[nH]1 | 16.1%
50 | CCN1CC(c2ccccc2)CC2(CCN(Cc3ncc[nH]3)CC2)C1 (stereo not drawn) | 8.25%
51 | CN(Cc1nc(Cc2cccc(C(F)(F)F)c2)no1)CC1CCCCO1 (stereo not drawn) | 3.64%
52 | Cc1c[nH]c(CN2CCC3(CCCN(Cc4ccc(F)c(F)c4)C3)C2)n1 (stereo not drawn) | -7.22%
53 | Cc1nccn1CCCN1CCCC(c2nccn2CC2CCC2)C1 (stereo not drawn) | -13.7%
54 | Cc1cc(NC(C)Cc2cccs2)n2nccc2n1 (stereo not drawn) | 1.22%
55 | CN(C(=O)c1cccnc1)C1CCCN(CCc2ccccc2)C1 (stereo not drawn) | -3.59%
56 | CS(=O)(=O)c1cnc(CC2CC2)nc1C1CCCNC1 (stereo not drawn) | -33.5%
57 | Cc1cc(C)n(C2CCN(c3ncnc4c3CCNCC4)C2)n1 (stereo not drawn) | 7.82%
58 | Cc1c(Cl)cc(C(=O)NCCc2ncnn2C)cc1Cl | 6.07%
59 | O=C(C1CNCCN1C(=O)CCc1cccnc1)N1CCOCC1 (stereo not drawn) | 4.82%
60 | Nc1nc(Cn2ccnc2-c2cc(CN3CCCC3)cs2)cs1 | 1.4%
61 | CCN(Cc1cnc(NCc2ccccc2)nc1)C1CCS(=O)(=O)C1 (stereo not drawn) | -15.3%
62 | CCC(=O)N1CCC(n2cc(C(C)(C)O)nn2)CC1 | 3.92%
63 | CN(Cc1ncc[nH]1)c1nc(-c2ccccn2)nc2c1CCNCC2 | -0.796%
64 | C=C(C)CNCC1(O)CCCN(Cc2ccc(F)c(F)c2)C1=O (stereo not drawn) | -1.12%
65 | COc1cc(-c2cc(NC3CCCC3)nc3[nH]ccc23)nc(N)n1 | 10.2%
66 | Cc1cc(C2CCCCN2C(=O)CN2CC3(CCNCC3)OC2=O)no1 (stereo not drawn) | 8.69%

Row | Compound | cytotoxicity at 10 µM
67 | Cc1[nH]c(-c2ccccc2)nc1C(=O)N1CCC2(CCCO2)CC1 | 2.8%
68 | Cc1nc(N2CCC(C(O)c3nccn3C)CC2)c2nc(C)oc2n1 (stereo not drawn) | -2.22%
69 | CCCN(Cc1nccn1C)C(=O)c1cc(C)nc(C)n1 | 2.37%
70 | Cc1cnn(C(C)C2CC2)c1NC(=O)c1ccco1 (stereo not drawn) | -1.19%
71 | O=C(CCC(F)(F)F)N1CCN(Cc2ccncc2)[C@@H]2CS(=O)(=O)C[C@@H]21 | -2.11%
72 | COc1ccc(C(=O)C2CCCN(c3cc(C#N)ccn3)C2)cc1OC (stereo not drawn) | -0.312%
73 | Cc1cc(-c2nn(C)c(Cl)c2CN2CCOCC(O)C2)no1 (stereo not drawn) | -14.8%
74 | Cn1cc(CN2CC[C@@H]3[C@@H](CCC(=O)N3CCC3=CCCCC3)C2)cn1 | -8.68%
75 | CCc1cc(C(F)(F)F)c2c(C)nn(CC(=O)O)c2n1 | 0.77%
76 | CC1CCCCN1c1nc2c(c(=O)[nH]1)CCN(Cc1cccnc1)C2 (stereo not drawn) | -6.15%
77 | CN(c1ccncn1)C1CC2(CCN(C(=O)c3cccs3)C2)C1 (stereo not drawn) | -5.05%
78 | CCc1ncc2c(n1)CN(Cc1nnc(Cc3ccccc3)o1)CC2 | -3.04%
79 | Cc1occc1C(=O)N1CCCN(Cc2nccn2C(C)C)CC1 | -9.24%
80 | O=C(NCc1nn(-c2ccccc2)c2c1CCC2)NC1CCC(O)CC1 (stereo not drawn) | -7.75%
81 | Cc1cn2c(n1)CCC(NC(=O)c1ccc(S(C)(=O)=O)o1)C2 (stereo not drawn) | -6.92%
82 | Cn1cc(C2CCCN2Cc2csc(C3CCCC3)n2)cn1 (stereo not drawn) | 8.3%
83 | Clc1ccccc1-c1nnc(CNCCn2cccn2)o1 | 1.4%
84 | Cc1cc(CN(C)C(=O)c2ccc(OC(C)C)nc2)no1 | -15.3%
85 | COc1ccc(C(=O)N2CCC(Nc3ccc(C)nn3)CC2)cc1 | -8.51%
86 | COCc1nc(C(=O)N2CCCC2c2cccs2)cs1 (stereo not drawn) | -5.16%
87 | CCc1nnc2n1CCN(C(=O)c1cc(Br)c[nH]1)C2 | -7.93%
88 | CCc1nc(C2CCCN(C(=O)c3cn(C)nc3C)C2)no1 (stereo not drawn) | -14.5%

Row | Compound | cytotoxicity at 10 µM
89 | Cn1ccc(CN2CCC(NC(=O)Cc3ccccc3)CC2)cc1=O | -9.75%
90 | O=C1CCC(C(=O)NCc2nn(-c3ccccc3)c3c2CCC3)CN1 (stereo not drawn) | -10.1%
91 | O=C(NCc1nn(-c2ccccc2)c2c1CCC2)N1CCSCC1 | -4.89%
92 | Cc1cc(CN2CCC(c3ccnn3CCO)CC2)no1 | -11.2%
93 | O=C(NCCN1CCOCC1)c1n[nH]c(=O)c2ccccc12 | 0.376%
94 | CC(O)CN1CCN(C(=O)c2ccc(Cn3cccn3)cc2)CC1 (stereo not drawn) | -1.45%
95 | O=C(O)c1ccc(S(=O)(=O)Nc2ccc(Cl)c(F)c2)c(F)c1 | -14.3%
96 | CCN1CCC(NC(=O)CN2CCc3c(ncn3C)C2)CC1 | 1.85%
97 | CCN(Cc1ccc2c(c1)OCCO2)C(=O)NCc1cc[nH]n1 | 1.54%
98 | CCc1nc(CN2CCCN(C(=O)CCSC)CC2)cs1 | -5.41%
99 | Cc1noc([C@@H]2C[C@H]3CN(Cc4ccc5c(c4)OCO5)C[C@H]3O2)n1 | -113%
100 | Cc1cccc(CN2CCC3(CCN(Cc4ccccn4)C3)C2=O)c1 (stereo not drawn) | 12%
101 | O=C1CC[C@H]2[C@H](CCN2Cc2ccccn2)N1CC1CCOCC1 | 3.59%
102 | CC(C)N1CCc2c(C(=O)N3CCOCC3)nn(C)c2C1 | -105%
103 | COc1cccc(C(=O)N2CC[C@@H]3[C@H](CC2)N(C)CCS3(=O)=O)c1 | -129%
104 | O=C([C@@H]1C[C@@H]2CCN(c3cccc(F)c3)C[C@H]2O1)N1CCCC1 | -1.34%
105 | Cc1nn(C)c(Cl)c1CNCc1cccnc1N1CCOCC1 | -4.17%
106 | CN(C)CCO[C@@H]1CC[C@H]2[C@H]1OCCN2C(=O)c1ccc(F)cc1 | -7.1%
107 | CC(C)CN1C[C@H]2CCN(Cc3cccnc3)CC[C@H]2S1(=O)=O | -1.8%
108 | O=C(NC1CCC1)[C@@H]1CC[C@@H]2[C@@H](CCN2CCc2ccccc2)O1 | -127%
